Shown are actives, neighbours in structure and some others; about 3.2% of the full set was active somewhere.
MEKK3 PB1 HTS: raises or lowers MEK5 binding to the human MEKK3 PB1 domain; AID 1529; hit rate 1.4% among 290,000; binding response (% of control), % at 10 µM; bead-based flow cytometry, Alexa488-MEK5 binding to MEKK3; actives lie on both sides; 0 = blocked by unlabeled MEK5, 100 = vehicle; Q99759;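 active means binding response more than 3 SD above or below the average of its plate-row segment, actives on both sides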;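 further: Alexa488 bead fluorescence after subtracting the streptavidin-only scavenger bead signal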
UBC13 inh: human UBC13 polyubiquitination inhibition. UBC13 polyubiquitin chain formation, TR-FRET. P61088. inhibition, % at 20 µM. hit rate 0.47% among 330,000; in the data active means inhibition above about 45%, passing the limit was not always enough
MEKK2 mut-MEK5: signal of MEK5 binding to mutant human MEKK2 PB1 domain. bead flow cytometry, Alexa488-MEK5 binding to MEKK2 mutant. percent response, % at 10 µM. hit rate 0.35% among 290,000; in the data active means percent response above about 24%, passing the limit was not always enough
DSG3 Ab inh: inhibitors of pemphigus antibody binding to human desmoglein-3 | AID 588358 | DSG3-coupled beads, scFv-anti-DSG3-GFP binding, flow cytometry; stronger effect = lower value | hit rate 0.48% among 310,000 | binding (percent of control), % at 10 µM | P32926;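 active means binding more than 3 SD below its plate's average and above zero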
MEKK2wt PB1 HTS: raises or lowers MEK5 binding to wildtype human MEKK2 PB1 domain. Q9Y2U5. bead flow cytometry, Alexa488-MEK5 binding to MEKK2 WT; actives lie on both sides. binding response (% of control), % at 10 µM. hit rate 1.1% among 290,000; in the data active means binding response below about 67% or above about 130%
Apaf1 inhib: inhibitors of human Apaf-1 apoptosome | reconstituted apoptosome caspase-3 activity, DEVD-Rh110 fluorescence | O14727 | inhibition, % at 20 µM | hit rate 0.71% among 330,000; active means inhibition of at least 40% at 20 µM
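Material: reconstituted apoptosome with Apaf-1, cytochrome c, caspase-9, procaspase-3, dATP / Buffer or medium: pH 7.5 Hepes buffer with CHAPS, BSA, DTT / Also added: cytochrome c with DEVD-Rh110 / Schedule: compound with Apaf-1, dATP, procaspase-3 30 min, then 50 min reaction, room temperature / Technique: rhodamine 110 fluorescence at Ex 480/Em 540 nm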
MEKK2wt confirm: raises or lowers MEK5 binding to wildtype human MEKK2, retest; shares compounds with MEKK3 PB1 HTS; bead flow cytometry, Alexa488-MEK5 binding to MEKK2 WT; actives lie on both sides; binding response (% of control), % at 10 µM; hit rate 2.4% among 5,900; AID 1892; in the data active means binding response below about 16% or above about 210%; inactive means in between
MEKK2mut confirm: signal of MEK5 binding to mutant human MEKK2, retest | shares compounds with MEKK3 PB1 HTS | hit rate 2% among 5,900 | bead flow cytometry, Alexa488-MEK5 binding to MEKK2 mutant | percent response, % at 10 µM; in the data active means percent response mostly above about 71%, no sharp cut-off; inactive means mostly below about 38%;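 further: higher means compound restores mutant binding toward wildtype level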
MEKK3-MEK5 inh: confirmation of inhibitors of MEK5 binding to human MEKK3 | shares compounds with MEKK3 PB1 HTS | bead flow cytometry, Alexa488-MEK5 binding to MEKK3; stronger effect = lower value | binding response (% of control), % at 10 µM | hit rate 1.8% among 5,900 | AID 1894;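 active means binding response below 72% of control, or above a set upper limit, though filed actives all read lower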
A number is an active result; - = inactive; ? = inconclusive; . = no result given; [ ] = another dose, or the depositor's remark.

SMILES | MEKK3 PB1 HTS | UBC13 inh | MEKK2 mut-MEK5 | DSG3 Ab inh | MEKK2wt PB1 HTS | Apaf1 inhib | MEKK2wt confirm | MEKK2mut confirm | MEKK3-MEK5 inh
CC(=O)c1ccc(-c2ccc(-c3cc(=O)oc4c(C(C)C)ccc(C)c34)cc2)cc1 | . | . | . | - | . | - | . | . | .
CSc1ncnc2c1ncn2CCCNCc1ccccn1 | . | . | . | - | . | . | . | . | .
Cc1ccc(C(=O)N/N=C2\CCc3ccccc32)c(C)c1 | 141 | - | - | - | - | - | - | - | -
CCOc1ccc(N=C2NC(=O)CS2)cc1 | - | - | - | - | - | - | . | . | .
Cc1cc(NC(=O)CSCC(=O)Nc2nc3ccccc3[nH]2)no1 | . | - | . | - | . | - | . | . | .
O=C(Nc1ccccc1C(=O)Nc1nncs1)c1ccccc1 | - | - | - | - | - | - | . | . | .
CCN(CC)c1ccc(C=Nc2cc(C)ccc2C)c(O)c1 | - | - | - | - | - | - | . | . | .
Cc1c(C)n(Cc2ccc(F)cc2)c2ccc(C(=O)NCCCN3CCOCC3)cc12 | - | - | - | - | - | - | . | . | .
CCCOc1ccc(N2C(=O)CC(NNC(=O)c3ccc(COc4ccccc4)o3)C2=O)cc1 (stereo not drawn) | 142.0 | - | - | - | - | - | - | - | -
O=S(=O)(c1cccc(NC(=S)N2CCN(c3ccc(F)cc3)CC2)c1)C(F)F | - | - | - | - | - | - | . | . | .
O=[N+]([O-])c1cc(Cl)ccc1N1CCOCC1 | - | - | - | - | - | - | . | . | .
C[C@@H](CN1C2=NC[C@H](Cc3ccc(O)cc3)N2C[C@H]1Cc1ccc(O)cc1)NC(=O)CCC1CCCCC1 | - | - | - | - | 141.0 | - | - | - | -
Cn1nnnc1SCC(=O)Nc1ccccc1Cc1ccccc1 | 3.0[inhibitor] | - | - | - | 3.0[inhibitor] | - | - | - | -
C/C=C(\C)C(=O)NCCN1C2=NC[C@H](Cc3ccccc3)N2C[C@@H]1Cc1ccc(OC)cc1 | - | - | - | - | 153.0 | - | - | - | -
Cc1ccc2[nH]cc(CCNC(=O)CN3C(=O)c4ccccc4C3=O)c2c1 | 147.0 | - | - | - | - | - | - | - | -
C#CCOCCOCCOCCNc1nc(N2CCN(C(=O)[C@H](C)n3cc(CCC(=O)O)nn3)CC2)nc(N2CCN(C(=O)[C@H](CCCCN)n3cc(CCCC)nn3)CC2)n1 | . | . | . | - | . | . | . | . | .
CSC(=NC#N)N1CCN(C(c2ccccc2)c2ccccc2)CC1 | - | - | - | - | - | - | . | . | .
COc1cc2c(cc1NC(=O)Nc1ccc(C)cc1)oc1ccccc12 | - | - | 24 | - | 141 | - | - | - | -
CCCC[C@@H](CNC)NC[C@H](Cc1ccc(O)cc1)NCCc1ccc(OCC)cc1 | - | - | - | - | 153.0 | - | - | - | -
COc1ccc(C(=O)C2CCCN(C(=O)c3cc(C)nc(C)n3)C2)cc1OC (stereo not drawn) | 129.0 | - | - | . | - | - | - | - | -
COc1cccc(N2C(=O)Nc3ccccc3C2(O)C(=O)NCc2ccc3c(c2)OCO3)c1 (stereo not drawn) | 123 | - | - | - | - | - | - | - | -
O=C(NCC1CCCO1)C(c1cccnc1)N(C(=O)Cc1cccs1)c1ccccc1 (stereo not drawn) | -1.0[inhibitor] | - | - | - | -10.0[inhibitor] | - | - | - | -
Cc1c(Cl)cnc(NC(=O)COC(=O)Cc2coc3ccc4ccccc4c23)c1Cl | 131 | - | - | - | - | - | - | - | -
CCN(Cc1ccncc1)Cc1ccc(OC)cc1OC | - | - | - | - | - | - | . | . | .
C#CCOCC1CNC(=S)O1 (stereo not drawn) | . | . | . | - | . | . | . | . | .
SMILES | MEKK3 PB1 HTS | UBC13 inh | MEKK2 mut-MEK5 | DSG3 Ab inh | MEKK2wt PB1 HTS | Apaf1 inhib | MEKK2wt confirm | MEKK2mut confirm | MEKK3-MEK5 inh
FC(F)(F)c1cccc(NC(=S)NCC(c2cccnc2)N2CCOCC2)c1 (stereo not drawn) | 135 | - | - | - | - | - | - | - | -
NC(=O)c1ccccc1NC(=O)c1ccoc1 | - | - | - | - | - | - | . | . | .
COc1ccc(S(=O)(=O)NC(C)C)cc1C(=O)N1CCOCC1 | - | - | - | - | -2.0[inhibitor] | - | - | - | -
Cc1[nH][nH]c(=O)c1C(c1cc(Br)ccc1O)c1c(C)[nH][nH]c1=O | - | - | - | - | - | - | . | . | .
CC(Sc1nnc(Cc2ccc3c(c2)OCO3)o1)C(N)=O (stereo not drawn) | 133 | - | - | - | - | - | - | - | -
Cc1cc(C(=O)Nc2cccc3ncccc23)no1 | 127 | - | - | . | - | - | - | - | -
CCOc1ccc(S(=O)(=O)c2ccc(C)cc2)c2c1no[n+]2[O-] | . | . | . | - | . | . | . | . | .
O=C1NC(=Nc2ccccc2)/C(=C/c2ccco2)S1 | 132 | - | - | - | - | - | - | - | -
Cc1ccccc1-n1nc(C)c2cc(C(=O)N3CCOCC3)sc21 | - | - | - | - | 211 | - | - | - | -
Cc1ccc(C)n1-c1ccc(-c2ccnc(N)n2)cc1 | 147 | . | - | - | - | . | - | - | -
O=C(Nc1ccc(F)cc1)c1ccc(CSc2ccccc2)o1 | 145.0 | - | - | - | - | - | - | - | -
COc1ccc(-n2cnc3ccccc3c2=O)c([N+](=O)[O-])c1 | - | - | - | - | - | - | . | . | .
CCc1ccc(NS(=O)(=O)c2cccs2)cc1 | - | - | 39 | - | - | - | - | - | -
C[C@H](NC(=O)c1ccccc1)C(=O)OCC(=O)Nc1sccc1C(N)=O | . | - | . | ? | . | - | . | . | .
Cc1cc(C)cc(OCC(=O)Nc2ccc3c(c2)C(=O)c2ccccc2C3=O)c1 | 139 | - | - | - | - | - | - | - | -
O=C(NOCc1cscn1)Nc1ccccc1 | . | . | . | - | . | . | . | . | .
NS(=O)(=O)c1ccc(Nc2ccc3nonc3c2[N+](=O)[O-])cc1 | 133 | - | - | - | - | - | - | - | -
CN(C)C(=O)N1CCC(C(=O)NCc2ccc(F)cc2)CC1 | - | - | - | - | - | - | . | . | .
Cc1c(C)n(C)c2ccc(C(=O)NCCCN3CCOCC3)cc12 | - | - | - | - | - | - | . | . | .
Cc1ccc(Cn2ccc(-c3cnc(-c4ccccc4)s3)n2)cc1 | - | - | - | . | - | - | . | . | .
CC(C)Cc1ccccc1S(N)(=O)=O | - | - | - | - | - | - | . | . | .
Cc1ccc(N=C2NC(=O)S/C2=C\c2ccco2)cc1 | - | - | - | - | - | - | . | . | .
